Data on 22 compounds can be found in ChEMBL document CHEMBL1124912, “Inhibition of human leukocyte elastase. 3. Synthesis and activity of 3'-substituted cephalosporins” (J Med Chem, 1990).

The target in test [1] is T1, Neutrophil elastase (Homo sapiens) (UniProt P08246).
T1 sequence (whole entry): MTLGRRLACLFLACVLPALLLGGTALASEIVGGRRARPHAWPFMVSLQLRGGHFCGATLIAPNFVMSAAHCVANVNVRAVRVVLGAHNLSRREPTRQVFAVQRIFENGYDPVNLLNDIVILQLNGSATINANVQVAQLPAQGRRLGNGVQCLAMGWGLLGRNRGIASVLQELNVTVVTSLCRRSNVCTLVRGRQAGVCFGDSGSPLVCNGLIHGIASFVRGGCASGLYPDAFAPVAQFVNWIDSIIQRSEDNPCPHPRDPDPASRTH
Put plainly: Second-order rate constant for time-dependent inactivation of Human Leukocyte Elastase for 15 min. Summed up: (§1)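 Inactivation of HLE by inhibitor was followed over 15 min. The second-order rate constant was expressed as k_obs/[I] (M^-1 s^-1). Where inhibition was not time-dependent, Ki was instead calculated from the initial velocity.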

The target of the next test is T2, Neutrophil elastase (Homo sapiens, UniProt P08246).
T2 sequence (P08246 whole entry): T1 sequence (whole entry)
Description: In vitro inhibitory activity against human leukocyte elastase (HLE). Summed up:
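HLE at 1 μg/mL mixed with inhibitor, with enzyme activity read 2 min after mixing. IC50 (μM) is the inhibitor concentration that cuts HLE activity by 50%.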

The target of test [2] is T1, Neutrophil elastase (Homo sapiens). Put plainly: Second-order rate constant for time-dependent inactivation of HLE for 15 min. In short, it runs like this:
as §1

Test [3] shares this target.

What is called IC50 is the concentration needed to halve the response being measured. A low value points to inhibition by little substance. `CO[C@H]1C(=O)N2C(C(=O)OC(C)(C)C)=C(CSc3nnnn3C)CS(=O)(=O)C12` (stereo partly specified) came in with a k obs / 1 in test [1] of 15000 M⁻¹ s⁻¹. The compound also gave an IC50 against Neutrophil elastase of 1620 nM.
As for `CO[C@H]1C(=O)N2C(C(=O)OC(C)(C)C)=C(CSc3nccn3C)CS(=O)(=O)C12` (stereo partly specified), the k obs / 1 in test [1] came to 1880 M⁻¹ s⁻¹. In addition, the half-maximal inhibitory concentration (IC50) at Neutrophil elastase worked out at 2330 nM.
For `CO[C@H]1C(=O)N2C(C(=O)OC(C)(C)C)=C(CSc3nc(=O)c(=O)[nH]n3C)CS(=O)(=O)C12` (stereo partly specified), in test [1], the k obs / 1 amounted to 8600 M⁻¹ s⁻¹. Also, on Neutrophil elastase, inhibition was half-maximal at 630 nM (IC50).
`CO[C@H]1C(=O)N2C(C(=O)OC(C)(C)C)=C(COC(=O)NCc3ccccc3)CS(=O)(=O)C12` (stereo partly specified): in test [1], the k obs / 1 is 15100 M⁻¹ s⁻¹.
The compound `CO[C@H]1C(=O)N2C(C(=O)OC(C)(C)C)=C(COC(=O)c3ccccc3)CS(=O)(=O)C12` (stereo partly specified) yielded a k obs / 1 in test [1] of 32500 M⁻¹ s⁻¹.
For the compound `CO[C@H]1C(=O)N2C(C(=O)OC(C)(C)C)=C(C)CS(=O)(=O)C12` (stereo partly specified), in test [2], the k obs / 1 was 1630 M⁻¹ s⁻¹.
In test [2], `CO[C@H]1C(=O)N2C(C(=O)OC(C)(C)C)=C(CSc3nnc(C)s3)CS(=O)(=O)C12` (stereo partly specified) showed a k obs / 1 of 7900 M⁻¹ s⁻¹. The compound further displayed an IC50 at Neutrophil elastase of 2230 nM.
For the compound `CO[C@H]1C(=O)N2C(C(=O)OC(C)(C)C)=C(CS(=O)(=O)c3ccccc3)CS(=O)(=O)C12` (stereo partly specified), the half-inhibitory concentration (IC50) against Neutrophil elastase turned out to be 440 nM. That is a sub-micromolar value.
In test [1], `CO[C@H]1C(=O)N2C(C(=O)OC(C)(C)C)=C(CCl)CS(=O)(=O)C12` (stereo partly specified) gave a k obs / 1 of 14900 M⁻¹ s⁻¹.
Consider `COCC1=C(C(=O)OC(C)(C)C)N2C(=O)[C@H](OC)C2S(=O)(=O)C1` (stereo partly specified), for which the midpoint of inhibition on Neutrophil elastase, the IC50, lay at 1000 nM.
`CO[C@H]1C(=O)N2C(C(=O)OC(C)(C)C)=C(CSc3nnnn3CC(=O)O)CS(=O)(=O)C12` (stereo partly specified) yielded a k obs / 1 in test [1] of 3700 M⁻¹ s⁻¹.
Take `CCOC(=S)SCC1=C(C(=O)OC(C)(C)C)N2C(=O)[C@H](OC)C2S(=O)(=O)C1` (stereo partly specified): the k obs / 1 in test [1] was determined as 4300 M⁻¹ s⁻¹. The compound also returned an IC50 on Neutrophil elastase of 1820 nM.
In the case of `CO[C@H]1C(=O)N2C(C(=O)OC(C)(C)C)=C(COC(N)=O)CS(=O)(=O)C12` (stereo partly specified), in test [2], the k obs / 1 came out at 10800 M⁻¹ s⁻¹.
For `CO[C@H]1C(=O)N2C(C(=O)OC(C)(C)C)=C(C[S+]([O-])c3ccccc3)CS(=O)(=O)C12` (stereo partly specified), the k obs / 1 in test [2] amounted to 16800 M⁻¹ s⁻¹. In addition, half-maximal inhibition on Neutrophil elastase (IC50) required 910 nM.
`CO[C@H]1C(=O)N2C(C(=O)OC(C)(C)C)=C(COC(=O)C(C)(C)C)CS(=O)(=O)C12` (stereo partly specified) had a k obs / 1 in test [1] of 15800 M⁻¹ s⁻¹.
In test [1], `C=CCC1=C(C(=O)OC(C)(C)C)N2C(=O)[C@H](OC)C2S(=O)(=O)C1` (stereo partly specified) registered a k obs / 1 of 6100 M⁻¹ s⁻¹.
`CO[C@H]1C(=O)N2C(C(=O)OC(C)(C)C)=C(CSc3nc[nH]n3)CS(=O)(=O)C12` (stereo partly specified) had a k obs / 1 in test [1] of 3500 M⁻¹ s⁻¹.
`CO[C@H]1C(=O)N2C(C(=O)OC(C)(C)C)=C(COC(=O)CCC(=O)O)CS(=O)(=O)[C@H]12`: the k obs / 1 in test [2] was 13800 M⁻¹ s⁻¹.
In turn, `CO[C@H]1C(=O)N2C(C(=O)OC(C)(C)C)=C(COC(C)=O)CS(=O)(=O)C12` (stereo partly specified) had a k obs / 1 in test [3] of 12700 M⁻¹ s⁻¹. At Neutrophil elastase, this compound yielded an IC50 of 1330 nM.
Take `CO[C@H]1C(=O)N2C(C(=O)OC(C)(C)C)=C(COC(=O)N[C@@H](Cc3ccccc3)C(=O)O)CS(=O)(=O)C12` (stereo partly specified): the k obs / 1 in test [2] came to 63900 M⁻¹ s⁻¹. For the same compound, half-maximal inhibition against Neutrophil elastase (IC50) required 130 nM.
On Neutrophil elastase, `CO[C@H]1C(=O)N2C(C(=O)OC(C)(C)C)=C(CSc3nnc[nH]3)CS(=O)(=O)C12` (stereo partly specified) gave an IC50 of 2400 nM. In other words, the single-digit micromolar range.
Consider `CO[C@H]1C(=O)N2C3=C(COC3=O)CS(=O)(=O)C12` (stereo partly specified), for which, in test [1], the k obs / 1 stood at 46 M⁻¹ s⁻¹. Besides, half-maximal inhibition against Neutrophil elastase (IC50) required 57800 nM.
